ChEMBL document CHEMBL1138474, “Modulation of the transient receptor potential vanilloid channel TRPV4 by 4alpha-phorbol esters: a structure-activity study” (J Med Chem, 2009)
Activity calls are given as the source filed them. The calls are words filed in the database; no cut-off is given here.

Legend:
[1] = target: Transient receptor potential cation channel subfamily V member 4 (Mus musculus, UniProt Q9EPK8); test: (§1) Activation of mouse wild type TRPV4 expressed in HEK293 cells assessed as increase in intracellular calcium concentration; format: cell-based
Transient receptor potential cation channel subfamily V member 4 (Mus musculus, UniProt Q9EPK8), sequence (Q9EPK8 whole entry, the tested form may be a part): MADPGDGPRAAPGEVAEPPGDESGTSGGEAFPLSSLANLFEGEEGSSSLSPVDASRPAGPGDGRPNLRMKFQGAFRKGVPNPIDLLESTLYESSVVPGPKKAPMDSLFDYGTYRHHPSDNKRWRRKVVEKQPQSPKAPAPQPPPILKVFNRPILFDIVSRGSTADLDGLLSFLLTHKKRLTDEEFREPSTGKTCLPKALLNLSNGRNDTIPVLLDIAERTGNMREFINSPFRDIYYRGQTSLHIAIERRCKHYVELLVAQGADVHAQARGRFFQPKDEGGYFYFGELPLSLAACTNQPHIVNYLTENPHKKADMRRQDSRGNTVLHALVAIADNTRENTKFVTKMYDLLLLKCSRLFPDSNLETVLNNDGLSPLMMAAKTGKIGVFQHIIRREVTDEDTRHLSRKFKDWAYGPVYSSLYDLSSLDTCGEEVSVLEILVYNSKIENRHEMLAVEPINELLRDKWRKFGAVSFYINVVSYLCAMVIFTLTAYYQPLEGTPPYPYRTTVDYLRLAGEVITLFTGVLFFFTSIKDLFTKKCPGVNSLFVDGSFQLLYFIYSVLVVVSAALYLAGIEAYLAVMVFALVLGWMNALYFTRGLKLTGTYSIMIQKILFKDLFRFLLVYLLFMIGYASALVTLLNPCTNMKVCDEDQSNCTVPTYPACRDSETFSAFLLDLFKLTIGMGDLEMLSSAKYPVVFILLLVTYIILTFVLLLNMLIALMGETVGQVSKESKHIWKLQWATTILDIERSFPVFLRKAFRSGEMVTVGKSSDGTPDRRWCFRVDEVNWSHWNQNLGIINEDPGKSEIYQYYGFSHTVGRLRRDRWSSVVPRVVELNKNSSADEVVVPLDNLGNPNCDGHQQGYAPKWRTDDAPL
Outline: (§2)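 mTRPV4 (wild type or the Y556A, S557A or W586A TM3-4 mutant) in pCAGGS/Ires-GFP was transiently transfected into HEK293 cells and incubated overnight. GFP-positive cells on poly-L-lysine coverslips were loaded with 4 µM Fura-2 AM for 30 min at 37 °C and perfused with Krebs solution (1.5 mM CaCl2, pH 7.4). The 340/380 nm ratio (510 nm emission) gave ∆Fura-2 ratio. EC50 came from a Hill fit, >15 cells, three transfections.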

[2] = target: T1, Transient receptor potential cation channel subfamily V member 2 (Homo sapiens) (UniProt Q9Y5S1); test: Activation of TRPV2 expressed in HEK293 cells assessed as increase in intracellular calcium concentration; format: cell-based
T1 sequence (whole entry): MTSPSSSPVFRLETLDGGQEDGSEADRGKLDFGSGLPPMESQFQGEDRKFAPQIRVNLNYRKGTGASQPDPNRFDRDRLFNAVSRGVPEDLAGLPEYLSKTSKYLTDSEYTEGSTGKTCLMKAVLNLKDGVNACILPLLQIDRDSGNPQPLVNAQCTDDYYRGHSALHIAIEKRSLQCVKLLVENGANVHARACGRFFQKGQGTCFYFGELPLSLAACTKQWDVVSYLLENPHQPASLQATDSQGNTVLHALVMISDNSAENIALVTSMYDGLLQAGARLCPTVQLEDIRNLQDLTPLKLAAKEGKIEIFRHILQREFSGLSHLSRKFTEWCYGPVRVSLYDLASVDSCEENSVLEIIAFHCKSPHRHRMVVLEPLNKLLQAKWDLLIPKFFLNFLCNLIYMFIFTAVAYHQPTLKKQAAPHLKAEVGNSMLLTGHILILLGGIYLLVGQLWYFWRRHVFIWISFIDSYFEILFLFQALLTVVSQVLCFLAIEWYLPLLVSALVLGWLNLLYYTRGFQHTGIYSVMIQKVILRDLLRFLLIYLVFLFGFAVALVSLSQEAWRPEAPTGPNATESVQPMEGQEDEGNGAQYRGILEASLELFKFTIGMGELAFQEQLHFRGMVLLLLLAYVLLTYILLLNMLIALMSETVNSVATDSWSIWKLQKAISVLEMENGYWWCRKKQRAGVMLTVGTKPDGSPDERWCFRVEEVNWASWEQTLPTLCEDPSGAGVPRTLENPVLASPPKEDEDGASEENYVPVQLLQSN
Outline: (§3)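 HEK293 cells grown in DMEM with 10% human serum at 37 °C/10% CO2 and transfected with the TRPV channel. Cells were loaded with 4 µM Fura-2 AM for 30 min at 37 °C and perfused with Krebs buffer (1.5 mM CaCl2, pH 7.4). Read-out is single-cell 340/380 nm fura-2 ratio imaging against nontransfected cells.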

[3] = target: T2, Transient receptor potential cation channel subfamily V member 3 (Homo sapiens) (UniProt Q8NET8); test: Activation of TRPV3 expressed in HEK293 cells assessed as increase in intracellular calcium concentration; format: cell-based; outline: as §3
T2 sequence (whole entry): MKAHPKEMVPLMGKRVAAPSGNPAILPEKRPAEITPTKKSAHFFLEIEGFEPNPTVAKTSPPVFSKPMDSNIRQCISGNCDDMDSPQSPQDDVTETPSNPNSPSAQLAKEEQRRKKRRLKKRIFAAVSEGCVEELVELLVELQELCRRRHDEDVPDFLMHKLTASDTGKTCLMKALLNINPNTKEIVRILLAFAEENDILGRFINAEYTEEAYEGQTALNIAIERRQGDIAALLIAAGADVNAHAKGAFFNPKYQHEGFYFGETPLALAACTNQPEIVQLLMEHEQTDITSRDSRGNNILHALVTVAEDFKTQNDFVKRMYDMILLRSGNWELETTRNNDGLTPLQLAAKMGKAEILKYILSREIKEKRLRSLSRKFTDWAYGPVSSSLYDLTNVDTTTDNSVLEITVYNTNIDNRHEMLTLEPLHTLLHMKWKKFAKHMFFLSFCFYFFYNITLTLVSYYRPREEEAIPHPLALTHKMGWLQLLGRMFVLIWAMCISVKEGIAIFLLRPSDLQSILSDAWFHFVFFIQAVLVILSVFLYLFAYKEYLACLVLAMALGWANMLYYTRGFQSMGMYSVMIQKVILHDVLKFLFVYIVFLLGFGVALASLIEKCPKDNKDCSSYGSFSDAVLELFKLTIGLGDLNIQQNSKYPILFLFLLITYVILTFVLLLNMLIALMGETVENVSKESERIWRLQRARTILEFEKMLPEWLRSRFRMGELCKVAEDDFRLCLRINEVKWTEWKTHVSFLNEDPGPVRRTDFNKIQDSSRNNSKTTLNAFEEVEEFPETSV

[4] = target: Transient receptor potential cation channel subfamily V member 4 (Mus musculus, UniProt Q9EPK8, W586A); test: Activation of mouse TRPV4 W586A mutant expressed in HEK293 cells assessed as increase in intracellular calcium concentration; format: cell-based; outline: as §2
Transient receptor potential cation channel subfamily V member 4 (Mus musculus, UniProt Q9EPK8, W586A), sequence (Q9EPK8 whole entry W586A): as the sequence (Q9EPK8 whole entry, the tested form may be a part) above, with W586A counted along it

[5] = target: Transient receptor potential cation channel subfamily V member 4 (Mus musculus) (UniProt Q9EPK8); test: Activation of mouse wild type TRPV4 expressed in HEK293 cells assessed as increase in intracellular calcium concentration at 500 nM in presence of TRP antagonist ruthenium red
Transient receptor potential cation channel subfamily V member 4 (Mus musculus), sequence (Q9EPK8 whole entry, the tested form may be a part): as the sequence (Q9EPK8 whole entry, the tested form may be a part) above

[6] = target: Transient receptor potential cation channel subfamily V member 4 (Mus musculus) (UniProt Q9EPK8); test: Activation of mouse wild type TRPV4 expressed in HEK293 cells assessed as increase in intracellular calcium concentration at 500 nM
[7] = target: Transient receptor potential cation channel subfamily V member 4 (Mus musculus, UniProt Q9EPK8, S557A); test: Activation of mouse TRPV4 S557A mutant expressed in HEK293 cells assessed as increase in intracellular calcium concentration; format: cell-based; outline: as §2
Transient receptor potential cation channel subfamily V member 4 (Mus musculus, UniProt Q9EPK8, S557A), sequence (Q9EPK8 whole entry S557A): as the sequence (Q9EPK8 whole entry, the tested form may be a part) above, with S557A counted along it

[8] = target: Transient receptor potential cation channel subfamily V member 4 (Mus musculus, UniProt Q9EPK8, Y556A); test: Activation of mouse TRPV4 Y556A mutant expressed in HEK293 cells assessed as increase in intracellular calcium concentration; format: cell-based; outline: as §2
Transient receptor potential cation channel subfamily V member 4 (Mus musculus, UniProt Q9EPK8, Y556A), sequence (Q9EPK8 whole entry Y556A): as the sequence (Q9EPK8 whole entry, the tested form may be a part) above, with Y556A counted along it

[9] = target: Transient receptor potential cation channel subfamily V member 4 (Mus musculus) (UniProt Q9EPK8); test: Activation of mouse wild type TRPV4 expressed in HEK293 cells assessed as outward-inward rectifying current density at 500 nM at a holding potential of 100 mV by whole cell patch-clamp assay in absence of calcium; format: cell-based
Outline: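 Whole-cell patch clamp was run on mTRPV4-transfected HEK293 cells using ramps from -100 to +100 mV. CaCl2 was omitted from both solutions. Bath (mM): 150 NaCl, 6 CsCl, 1 MgCl2, 10 glucose, 10 HEPES, pH 7.4. Pipette (mM): 20 CsCl, 100 aspartate, 1 MgCl2, 10 HEPES, 4 Na-ATP, 10 BAPTA, pH 7.4. Agonist was added to the bath. Five cells, >2 transfections.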

[10] = target: Transient receptor potential cation channel subfamily V member 1 (Homo sapiens) (UniProt Q8NER1); test: Activation of TRPV1 expressed in HEK293 cells assessed as increase in intracellular calcium concentration; format: cell-based; outline: as §3
Transient receptor potential cation channel subfamily V member 1 (Homo sapiens), sequence (Q8NER1 whole entry): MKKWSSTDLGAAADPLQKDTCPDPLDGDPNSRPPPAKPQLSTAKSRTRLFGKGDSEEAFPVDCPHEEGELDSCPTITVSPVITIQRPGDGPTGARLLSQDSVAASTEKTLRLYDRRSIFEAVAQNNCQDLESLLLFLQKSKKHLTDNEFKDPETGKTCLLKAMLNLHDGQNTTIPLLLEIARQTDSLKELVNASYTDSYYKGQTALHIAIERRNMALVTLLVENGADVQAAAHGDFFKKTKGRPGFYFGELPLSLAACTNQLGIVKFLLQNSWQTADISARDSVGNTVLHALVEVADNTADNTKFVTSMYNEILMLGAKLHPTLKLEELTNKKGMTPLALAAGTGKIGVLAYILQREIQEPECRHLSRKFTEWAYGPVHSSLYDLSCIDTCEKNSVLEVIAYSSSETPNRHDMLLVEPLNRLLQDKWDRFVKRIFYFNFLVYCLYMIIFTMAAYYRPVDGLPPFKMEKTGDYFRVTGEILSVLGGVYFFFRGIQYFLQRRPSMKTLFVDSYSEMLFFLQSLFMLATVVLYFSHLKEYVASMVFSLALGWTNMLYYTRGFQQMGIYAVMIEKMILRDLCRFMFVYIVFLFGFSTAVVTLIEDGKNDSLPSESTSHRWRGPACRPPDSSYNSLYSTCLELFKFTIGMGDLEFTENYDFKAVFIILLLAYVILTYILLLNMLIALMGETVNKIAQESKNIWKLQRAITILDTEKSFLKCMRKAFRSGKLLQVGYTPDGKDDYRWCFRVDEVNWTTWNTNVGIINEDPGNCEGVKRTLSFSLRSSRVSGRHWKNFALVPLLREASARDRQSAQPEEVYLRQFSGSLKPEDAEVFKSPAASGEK

[11] = target: Transient receptor potential cation channel subfamily V member 4 (Mus musculus) (UniProt Q9EPK8); test: Activation of mouse wild type TRPV4 expressed in HEK293 cells assessed as outward-inward rectifying current density at 500 nM at a holding potential of 100 mV by whole cell patch-clamp assay in presence of calcium; format: cell-based
Outline: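 Whole-cell patch clamp was run on mTRPV4-transfected HEK293 cells using ramps from -100 to +100 mV. Bath (mM): 150 NaCl, 6 CsCl, 1 MgCl2, 5 CaCl2, 10 glucose, 10 HEPES, pH 7.4. Pipette (mM): 20 CsCl, 100 aspartate, 1 MgCl2, 10 HEPES, 4 Na-ATP, 10 BAPTA, free Ca2+ buffered to 200 nM, pH 7.4. Agonist was added to the bath. Five cells, >2 transfections.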

[12] = target: Transient receptor potential cation channel subfamily V member 4 (Mus musculus) (UniProt Q9EPK8); test: Agonist activity at mouse wild type TRPV4 expressed in HEK293 cells assessed as increase in intracellular calcium measured by fura-2 fluorescence ratio; format: functional, cell-based
Outline: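 Mouse TRPV4 (pCAGGS/Ires-GFP) transiently transfected into HEK293 cells, incubated overnight, then seeded on poly-L-lysine coverslips. GFP-positive cells loaded with 4 µM Fura-2 AM for 30 min at 37 °C and perfused with Krebs (pH 7.4). ΔFura-2 ratio taken as (Rt−R0)/R0 at the maximal response. EC50 from a Hill fit over >15 cells from three transfections, mean ± SEM.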

HEK293 [13] = test: Effect on intracellular calcium level in non transfected HEK293 cells at >10 uM; format: functional, cell-based; settings: Homo sapiens
Outline: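 GFP-negative (untransfected) HEK293 cells from the same coverslips were imaged by fura-2 ratio. Compound was applied at concentrations above 10 µM.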

[14] = target: Transient receptor potential cation channel subfamily V member 4 (Mus musculus) (UniProt Q9EPK8); test: Activation of mouse wild type TRPV4 expressed in HEK293 cells assessed as increase in intracellular calcium concentration at 0.1 uM; format: cell-based
[15] = test system: Transient receptor potential cation channel subfamily V member 4 (Mus musculus), Q9EPK8 [W586A]; test: Agonist activity at mouse TRPV4 W586A mutant expressed in HEK293 cells assessed as increase in intracellular calcium measured by fura-2 fluorescence ratio; format: functional, cell-based
Transient receptor potential cation channel subfamily V member 4 (Mus musculus), Q9EPK8 [W586A], sequence (Q9EPK8 whole entry W586A): as the sequence (Q9EPK8 whole entry, the tested form may be a part) above, with W586A counted along it
Outline: (§4)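 HEK293 cells transiently transfected with W586A or Y556A mouse TRPV4 mutants alongside wild type. Dose-response by single-cell fura-2 Ca2+ imaging, read as ΔFura-2 ratio. More than 15 cells per point from three independent transfections. Hill fit used, significance set at p < 0.05.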

[16] = test system: Transient receptor potential cation channel subfamily V member 4 (Mus musculus), Q9EPK8 [Y556A]; test: Agonist activity at mouse TRPV4 Y556A mutant expressed in HEK293 cells assessed as increase in intracellular calcium measured by fura-2 fluorescence ratio; format: functional, cell-based; outline: as §4
Transient receptor potential cation channel subfamily V member 4 (Mus musculus), Q9EPK8 [Y556A], sequence (Q9EPK8 whole entry Y556A): as the sequence (Q9EPK8 whole entry, the tested form may be a part) above, with Y556A counted along it

HEK293 [17] = test: Effect on intracellular calcium level in non transfected HEK293 cells; format: functional, cell-based; settings: Homo sapiens
Outline: (§5)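 GFP-negative cells from the same coverslips as the mTRPV4-transfected HEK293 cells served as untransfected controls. Cells were loaded with 4 µM Fura-2 AM for 30 min at 37 °C and perfused with Krebs solution (pH 7.4). ∆Fura-2 ratio was taken as (Rt−Rt0)/Rt0 from 340/380 nm excitation, with background subtracted.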

[18] = target: Transient receptor potential cation channel subfamily V member 4 (Mus musculus) (UniProt Q9EPK8); test: Activation of mouse wild type TRPV4 expressed in HEK293 cells assessed as increase in intracellular calcium concentration at 1 uM in presence of TRP antagonist ruthenium red; format: functional, cell-based
Outline: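 Single-cell fura-2 imaging was done on GFP-positive HEK293 cells transiently expressing mTRPV4, perfused with Krebs buffer (1.5 mM CaCl2, pH 7.4). Agonist at 1 µM was applied in the bath, and ruthenium red 1 µM was added to the extracellular solution as indicated. The read-out was the 340/380 nm ratio change. Three independent experiments were run.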

[19] = target: Transient receptor potential cation channel subfamily V member 4 (Mus musculus) (UniProt Q9EPK8); test: as §1; format: cell-based; outline: as §2
HEK293 [20] = test: Effect on intracellular calcium level in non transfected HEK293 cells assessed as increase in fura-2 ratio; format: functional, cell-based; settings: Homo sapiens; outline: as §5

SMILES	EC50 [1] [µM]	EC50 [4] [µM]	EC50 [7] [µM]	EC50 [8] [µM]	other results
CCCCCCCC(=O)O[C@@H]1[C@@H](C)[C@@]2(O)[C@@H](C=C(CO)C[C@@]3(O)C(=O)C(C)=C[C@@H]23)[C@@H]2C(C)(C)[C@]12OC(=O)CCCCCCC	> 50	–	–	–	–
CCCCCCCCCC(=O)O[C@@H]1[C@@H](C)[C@]2(O)[C@@H]3C4C([C@H]2[C@@H]2C(C)(C)[C@]12OC(=O)CCCCCCCCC)C1(CO)C[C@H]3C(=O)C41C (stereo partly drawn)	0.175	3.64	0.24	9.36	Activity [2]: inactive; Activity [3]: inactive; Activity [5]: inactive; Activity [6]: Active; Activity [9]: 635; Activity [10]: inactive; Activity [11]: 505; Activity [12]: Active; Activity (HEK293 [13]): Active; Activity [14]: Active; Activity [15]: Active; Activity [16]: Active
CCCCCCCCCCCCCC(=O)O[C@@H]1[C@@H](C)[C@@]2(O)[C@@H](C=C(CO)C[C@@]3(O)C(=O)C(C)=C[C@@H]23)[C@@H]2C(C)(C)[C@]12OC(=O)CCCCCCCCCCCCC	2.83	–	–	–	–
CCCCCC(=O)O[C@@H]1[C@@H](C)[C@@]2(O)[C@@H](C=C(CO)C[C@@]3(O)C(=O)C(C)=C[C@@H]23)[C@@H]2C(C)(C)[C@]12OC(=O)CCCCC	0.07	2.84	0.36	2.79	Activity (HEK293 [17]): inactive; Activity [18]: inactive; Activity [9]: 806; Activity [11]: 354; Activity [19]: Dose-dependent effect
CCCCCCCCCC(=O)O[C@@H]1[C@@H](C)[C@@]2(O)[C@@H](C=C(CO)C[C@@]3(O)C(=O)C(C)=C[C@@H]23)[C@@H]2C(C)(C)[C@]12OC(=O)CCCCCCCCC	0.37	> 6	0.32	6.3	Activity (HEK293 [20]): Active
CCCCCCCCCC(=O)O[C@@]12[C@H](O)[C@@H](C)[C@@]3(O)[C@@H](C=C(CO)C[C@@]4(O)C(=O)C(C)=C[C@@H]34)[C@@H]1C2(C)C	0.45	–	–	–	Activity (HEK293 [20]): Active
CCCCCCCCCC(=O)O[C@@H]1[C@@H](C)[C@]2(O)[C@@H]3C=C(C)C(=O)[C@@H]3CC(CO)=C[C@H]2[C@@H]2C(C)(C)[C@]12OC(=O)CCCCCCCCC	> 50	–	–	–	–
CCCCCCCCC(=O)O[C@@H]1[C@@H](C)[C@@]2(O)[C@@H](C=C(CO)C[C@@]3(O)C(=O)C(C)=C[C@@H]23)[C@@H]2C(C)(C)[C@]12OC(=O)CCCCCCCC	> 50	–	–	–	–
CCCC(=O)O[C@@H]1[C@@H](C)[C@@]2(O)[C@@H](C=C(CO)C[C@]3(O)C(=O)C(C)=C[C@@H]23)[C@@H]2C(C)(C)[C@]12OC(=O)CCC	22.5	–	–	–	–
CC(=O)O[C@@H]1[C@@H](C)[C@@]2(O)[C@@H](C=C(CO)C[C@@]3(O)C(=O)C(C)=C[C@@H]23)[C@@H]2C(C)(C)[C@]12OC(C)=O	> 50	–	–	–	–
